Laboratory results published in ChEMBL document CHEMBL1154358, “Xanalteric acids I and II and related phenolic compounds from an endophytic Alternaria sp. isolated from the mangrove plant Sonneratia alba” (J Nat Prod, 2009).
≈ marks a conversion by molar mass, not a printed value. Calls of active or inactive are those of the source.

tested on: Escherichia coli; assay: Antibacterial activity against multidrug-resistant Escherichia coli by broth dilution method; format: functional, organism-based
Summary of the method: (§1)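 Dilution assay following EUCAST criteria against multidrug-resistant bacterial or fungal strains. Compounds were tested from 250 down to 0.48 μg/mL. MIC was taken as the lowest concentration at which bacterial or fungal growth was inhibited.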

Row | Compound | Activity | MIC
1 | COc1c(CC(C)O)c2c3c(CC(C)O)c(C(=O)O)oc4c(O)cc5c(c6c(cc(O)c(c1=O)c62)OCO5)c43 (configuration not stated) | inactive | –
2 | O=C1C[C@H](O)[C@@H]2c3c(ccc(O)c31)-c1ccc(O)c3c1[C@@]2(O)CCC3=O | inactive | –
3 | COc1cc(O)c(C(=O)O)c(-c2cc(O)c(O)cc2C)c1 [ALTENUSIN] | inactive | –
4 | O=C1C[C@@H](O)[C@@H]2c3ccc(O)c4c3[C@@H](c3ccc(O)c1c32)[C@H](O)CC4=O | inactive | –
5 | COc1cc(O)c2c(c1)C1=C[C@H](O)[C@@H](O)C[C@]1(C)OC2=O | inactive | –
6 | Cc1cc(O)cc2oc(=O)c3c(O)cc(O)cc3c12 | – | inactive

tested on: Klebsiella pneumoniae; assay: Antibacterial activity against multidrug-resistant Klebsiella pneumoniae by broth dilution method; format: functional, organism-based; summary of the method: as §1

Row | Compound | Activity | MIC
7 | COc1c(CC(C)O)c2c3c(CC(C)O)c(C(=O)O)oc4c(O)cc5c(c6c(cc(O)c(c1=O)c62)OCO5)c43 (configuration not stated) | inactive | –
8 | O=C1C[C@H](O)[C@@H]2c3c(ccc(O)c31)-c1ccc(O)c3c1[C@@]2(O)CCC3=O | inactive | –
9 | COc1cc(O)c(C(=O)O)c(-c2cc(O)c(O)cc2C)c1 [ALTENUSIN] | inactive | –
10 | O=C1C[C@@H](O)[C@@H]2c3ccc(O)c4c3[C@@H](c3ccc(O)c1c32)[C@H](O)CC4=O | inactive | –
11 | COc1cc(O)c2c(c1)C1=C[C@H](O)[C@@H](O)C[C@]1(C)OC2=O | inactive | –
12 | Cc1cc(O)cc2oc(=O)c3c(O)cc(O)cc3c12 | – | inactive

tested on: Enterobacter cloacae; assay: Antibacterial activity against multidrug-resistant Enterobacter cloacae by broth dilution method; format: functional; summary of the method: as §1

Row | Compound | Activity | MIC [µg/mL]
13 | COc1c(CC(C)O)c2c3c(CC(C)O)c(C(=O)O)oc4c(O)cc5c(c6c(cc(O)c(c1=O)c62)OCO5)c43 (configuration not stated) | inactive | –
14 | O=C1C[C@H](O)[C@@H]2c3c(ccc(O)c31)-c1ccc(O)c3c1[C@@]2(O)CCC3=O | inactive | –
15 | COc1cc(O)c(C(=O)O)c(-c2cc(O)c(O)cc2C)c1 [ALTENUSIN] | – | 125 (≈ 431 µM)
16 | O=C1C[C@@H](O)[C@@H]2c3ccc(O)c4c3[C@@H](c3ccc(O)c1c32)[C@H](O)CC4=O | inactive | –
17 | COc1cc(O)c2c(c1)C1=C[C@H](O)[C@@H](O)C[C@]1(C)OC2=O | inactive | –
18 | Cc1cc(O)cc2oc(=O)c3c(O)cc(O)cc3c12 | inactive | –

tested on: Streptococcus pneumoniae; assay: Antibacterial activity against multidrug-resistant Streptococcus pneumoniae by broth dilution method; format: functional; summary of the method: as §1

Row | Compound | Activity | MIC [µg/mL]
19 | COc1c(CC(C)O)c2c3c(CC(C)O)c(C(=O)O)oc4c(O)cc5c(c6c(cc(O)c(c1=O)c62)OCO5)c43 (configuration not stated) | inactive | –
20 | O=C1C[C@H](O)[C@@H]2c3c(ccc(O)c31)-c1ccc(O)c3c1[C@@]2(O)CCC3=O | inactive | –
21 | COc1cc(O)c(C(=O)O)c(-c2cc(O)c(O)cc2C)c1 [ALTENUSIN] | – | 31.2 (≈ 108 µM)
22 | O=C1C[C@@H](O)[C@@H]2c3ccc(O)c4c3[C@@H](c3ccc(O)c1c32)[C@H](O)CC4=O | inactive | –
23 | COc1cc(O)c2c(c1)C1=C[C@H](O)[C@@H](O)C[C@]1(C)OC2=O | inactive | –
24 | Cc1cc(O)cc2oc(=O)c3c(O)cc(O)cc3c12 | inactive | –

tested on: Staphylococcus aureus; assay: Antibacterial activity against methicillin-resistant Staphylococcus aureus by broth dilution method; format: functional; summary of the method: as §1

Row | Compound | Activity | MIC [µg/mL]
25 | COc1c(CC(C)O)c2c3c(CC(C)O)c(C(=O)O)oc4c(O)cc5c(c6c(cc(O)c(c1=O)c62)OCO5)c43 (configuration not stated) | inactive | –
26 | O=C1C[C@H](O)[C@@H]2c3c(ccc(O)c31)-c1ccc(O)c3c1[C@@]2(O)CCC3=O | inactive | –
27 | COc1cc(O)c(C(=O)O)c(-c2cc(O)c(O)cc2C)c1 [ALTENUSIN] | – | 31.2 (≈ 108 µM)
28 | O=C1C[C@@H](O)[C@@H]2c3ccc(O)c4c3[C@@H](c3ccc(O)c1c32)[C@H](O)CC4=O | inactive | –
29 | COc1cc(O)c2c(c1)C1=C[C@H](O)[C@@H](O)C[C@]1(C)OC2=O | inactive | –
30 | Cc1cc(O)cc2oc(=O)c3c(O)cc(O)cc3c12 | inactive | –

tested on: Pichia kudriavzevii; assay: Antifungal activity against multidrug-resistant Candida krusei by broth dilution method; format: functional, organism-based; summary of the method: as §1

Row | Compound | Activity | MIC
31 | COc1c(CC(C)O)c2c3c(CC(C)O)c(C(=O)O)oc4c(O)cc5c(c6c(cc(O)c(c1=O)c62)OCO5)c43 (configuration not stated) | inactive | –
32 | O=C1C[C@H](O)[C@@H]2c3c(ccc(O)c31)-c1ccc(O)c3c1[C@@]2(O)CCC3=O | inactive | –
33 | COc1cc(O)c(C(=O)O)c(-c2cc(O)c(O)cc2C)c1 [ALTENUSIN] | inactive | –
34 | O=C1C[C@@H](O)[C@@H]2c3ccc(O)c4c3[C@@H](c3ccc(O)c1c32)[C@H](O)CC4=O | inactive | –
35 | COc1cc(O)c2c(c1)C1=C[C@H](O)[C@@H](O)C[C@]1(C)OC2=O | inactive | –
36 | Cc1cc(O)cc2oc(=O)c3c(O)cc(O)cc3c12 | – | inactive

tested on: Aspergillus fumigatus; assay: Antifungal activity against multidrug-resistant Aspergillus fumigatus by broth dilution method; format: functional, organism-based; summary of the method: as §1

Row | Compound | Activity | MIC
37 | COc1c(CC(C)O)c2c3c(CC(C)O)c(C(=O)O)oc4c(O)cc5c(c6c(cc(O)c(c1=O)c62)OCO5)c43 (configuration not stated) | inactive | –
38 | O=C1C[C@H](O)[C@@H]2c3c(ccc(O)c31)-c1ccc(O)c3c1[C@@]2(O)CCC3=O | inactive | –
39 | COc1cc(O)c(C(=O)O)c(-c2cc(O)c(O)cc2C)c1 [ALTENUSIN] | inactive | –
40 | O=C1C[C@@H](O)[C@@H]2c3ccc(O)c4c3[C@@H](c3ccc(O)c1c32)[C@H](O)CC4=O | inactive | –
41 | COc1cc(O)c2c(c1)C1=C[C@H](O)[C@@H](O)C[C@]1(C)OC2=O | inactive | –
42 | Cc1cc(O)cc2oc(=O)c3c(O)cc(O)cc3c12 | – | inactive

tested on: Aspergillus ficuum; assay: Antifungal activity against multidrug-resistant Aspergillus ficuum by broth dilution method; format: functional

Row | Compound | Activity | MIC [µg/mL]
43 | COc1c(CC(C)O)c2c3c(CC(C)O)c(C(=O)O)oc4c(O)cc5c(c6c(cc(O)c(c1=O)c62)OCO5)c43 (configuration not stated) | inactive | –
44 | O=C1C[C@H](O)[C@@H]2c3c(ccc(O)c31)-c1ccc(O)c3c1[C@@]2(O)CCC3=O | inactive | –
45 | COc1cc(O)c(C(=O)O)c(-c2cc(O)c(O)cc2C)c1 [ALTENUSIN] | – | 62.5
46 | O=C1C[C@@H](O)[C@@H]2c3ccc(O)c4c3[C@@H](c3ccc(O)c1c32)[C@H](O)CC4=O | inactive | –
47 | COc1cc(O)c2c(c1)C1=C[C@H](O)[C@@H](O)C[C@]1(C)OC2=O | inactive | –
48 | Cc1cc(O)cc2oc(=O)c3c(O)cc(O)cc3c12 | inactive | –

tested on: Candida albicans; assay: Antifungal activity against multidrug-resistant Candida albicans by broth dilution method; format: functional; summary of the method: as §1

Row | Compound | Activity | MIC [µg/mL]
49 | COc1c(CC(C)O)c2c3c(CC(C)O)c(C(=O)O)oc4c(O)cc5c(c6c(cc(O)c(c1=O)c62)OCO5)c43 (configuration not stated) | inactive | –
50 | O=C1C[C@H](O)[C@@H]2c3c(ccc(O)c31)-c1ccc(O)c3c1[C@@]2(O)CCC3=O | inactive | –
51 | COc1cc(O)c(C(=O)O)c(-c2cc(O)c(O)cc2C)c1 [ALTENUSIN] | – | 125 (≈ 431 µM)
52 | O=C1C[C@@H](O)[C@@H]2c3ccc(O)c4c3[C@@H](c3ccc(O)c1c32)[C@H](O)CC4=O | inactive | –
53 | COc1cc(O)c2c(c1)C1=C[C@H](O)[C@@H](O)C[C@]1(C)OC2=O | inactive | –
54 | Cc1cc(O)cc2oc(=O)c3c(O)cc(O)cc3c12 | inactive | –

tested on: Enterococcus faecium; assay: Antibacterial activity against multidrug-resistant Enterococcus faecium by broth dilution method; format: functional; summary of the method: as §1

Row | Compound | Activity | MIC [µg/mL]
55 | COc1c(CC(C)O)c2c3c(CC(C)O)c(C(=O)O)oc4c(O)cc5c(c6c(cc(O)c(c1=O)c62)OCO5)c43 (configuration not stated) | inactive | –
56 | O=C1C[C@H](O)[C@@H]2c3c(ccc(O)c31)-c1ccc(O)c3c1[C@@]2(O)CCC3=O | inactive | –
57 | COc1cc(O)c(C(=O)O)c(-c2cc(O)c(O)cc2C)c1 [ALTENUSIN] | – | 62.5 (≈ 215 µM)
58 | O=C1C[C@@H](O)[C@@H]2c3ccc(O)c4c3[C@@H](c3ccc(O)c1c32)[C@H](O)CC4=O | inactive | –
59 | COc1cc(O)c2c(c1)C1=C[C@H](O)[C@@H](O)C[C@]1(C)OC2=O | inactive | –
60 | Cc1cc(O)cc2oc(=O)c3c(O)cc(O)cc3c12 | inactive | –

tested on: Acinetobacter baumannii; assay: Antibacterial activity against multidrug-resistant Acinetobacter baumannii by broth dilution method; format: functional, organism-based

Row | Compound | Activity | MIC
61 | COc1c(CC(C)O)c2c3c(CC(C)O)c(C(=O)O)oc4c(O)cc5c(c6c(cc(O)c(c1=O)c62)OCO5)c43 (configuration not stated) | inactive | –
62 | O=C1C[C@H](O)[C@@H]2c3c(ccc(O)c31)-c1ccc(O)c3c1[C@@]2(O)CCC3=O | inactive | –
63 | COc1cc(O)c(C(=O)O)c(-c2cc(O)c(O)cc2C)c1 [ALTENUSIN] | inactive | –
64 | O=C1C[C@@H](O)[C@@H]2c3ccc(O)c4c3[C@@H](c3ccc(O)c1c32)[C@H](O)CC4=O | inactive | –
65 | COc1cc(O)c2c(c1)C1=C[C@H](O)[C@@H](O)C[C@]1(C)OC2=O | inactive | –
66 | Cc1cc(O)cc2oc(=O)c3c(O)cc(O)cc3c12 | – | inactive

tested on: Pseudomonas aeruginosa; assay: Antibacterial activity against multidrug-resistant Pseudomonas aeruginosa by broth dilution method; format: functional, organism-based; summary of the method: as §1

Row | Compound | Activity | MIC
67 | COc1c(CC(C)O)c2c3c(CC(C)O)c(C(=O)O)oc4c(O)cc5c(c6c(cc(O)c(c1=O)c62)OCO5)c43 (configuration not stated) | inactive | –
68 | O=C1C[C@H](O)[C@@H]2c3c(ccc(O)c31)-c1ccc(O)c3c1[C@@]2(O)CCC3=O | inactive | –
69 | COc1cc(O)c(C(=O)O)c(-c2cc(O)c(O)cc2C)c1 [ALTENUSIN] | inactive | –
70 | O=C1C[C@@H](O)[C@@H]2c3ccc(O)c4c3[C@@H](c3ccc(O)c1c32)[C@H](O)CC4=O | inactive | –
71 | COc1cc(O)c2c(c1)C1=C[C@H](O)[C@@H](O)C[C@]1(C)OC2=O | inactive | –
72 | Cc1cc(O)cc2oc(=O)c3c(O)cc(O)cc3c12 | – | inactive
